Results: ChEMBL document CHEMBL5370658, “Development of First-in-Class Dual Sirt2/HDAC6 Inhibitors as Molecular Tools for Dual Inhibition of Tubulin Deacetylation” (J Med Chem, 2023)
Activity calls are given as the source filed them. No cut-off for these calls is given here.

Assays:
[1] = Cytotoxicity against human PC-3M-luc cells assessed as inhibition of cell growth at 50 uM incubated for 72 hrs by MTS assay relative to control; assay type: functional
[2] = test system: MCF7; experiment: Cytotoxicity against human MCF7 cells assessed as inhibition of cell growth at 50 uM incubated for 72 hrs by MTT assay relative to control; assay type: functional
[3] = Cytotoxicity against human W1 Ovarian cancer cells assessed as inhibition of cell growth at 50 uM incubated for 72 hrs by MTT assay relative to control; assay type: functional
[4] = test system: PC-3M-luc; conditions: Homo sapiens, dose 20.0 µM, time 5.0 hrs
[5] = test system: HGC-27; experiment: Cytotoxicity against human HGC-27 cells assessed as inhibition of cell growth at 50 uM incubated for 72 hrs by MTS assay relative to control; assay type: functional
[6] = molecular target: T1, NAD-dependent protein deacetylase sirtuin-2 (Homo sapiens) (UniProt Q8IXJ6); experiment: Inhibition of recombinant human Sirt2 (56 to 356 residues) expressed in Escherichia coli BL21 Star (DE3) mediated demyristoylation activity using ZMML as substrate at 10 uM incubated for 4 hrs in presence of NAD+ by trypsin based fluorescence analysis relative to control
T1 sequence (whole entry): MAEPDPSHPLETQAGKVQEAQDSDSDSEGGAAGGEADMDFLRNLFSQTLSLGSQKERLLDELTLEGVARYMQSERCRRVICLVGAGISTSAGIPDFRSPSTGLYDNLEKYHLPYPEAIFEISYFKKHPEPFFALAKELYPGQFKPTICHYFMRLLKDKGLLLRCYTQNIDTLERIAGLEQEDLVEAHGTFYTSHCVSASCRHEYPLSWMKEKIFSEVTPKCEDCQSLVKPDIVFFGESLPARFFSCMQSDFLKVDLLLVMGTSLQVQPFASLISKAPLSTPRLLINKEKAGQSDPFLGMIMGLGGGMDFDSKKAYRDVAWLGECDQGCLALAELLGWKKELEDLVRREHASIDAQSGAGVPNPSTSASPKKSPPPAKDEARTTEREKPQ

[7] = molecular target: T2, NAD-dependent protein deacetylase sirtuin-3, mitochondrial (Homo sapiens, UniProt Q9NTG7); experiment: Inhibition of recombinant human Sirt3 (118 to 395 residues) expressed in Escherichia coli BL21 Star (DE3) using ZMAL as substrate incubated for 4 hrs in presence of NAD+ by trypsin based fluorescence analysis
T2 sequence (Q9NTG7 whole entry): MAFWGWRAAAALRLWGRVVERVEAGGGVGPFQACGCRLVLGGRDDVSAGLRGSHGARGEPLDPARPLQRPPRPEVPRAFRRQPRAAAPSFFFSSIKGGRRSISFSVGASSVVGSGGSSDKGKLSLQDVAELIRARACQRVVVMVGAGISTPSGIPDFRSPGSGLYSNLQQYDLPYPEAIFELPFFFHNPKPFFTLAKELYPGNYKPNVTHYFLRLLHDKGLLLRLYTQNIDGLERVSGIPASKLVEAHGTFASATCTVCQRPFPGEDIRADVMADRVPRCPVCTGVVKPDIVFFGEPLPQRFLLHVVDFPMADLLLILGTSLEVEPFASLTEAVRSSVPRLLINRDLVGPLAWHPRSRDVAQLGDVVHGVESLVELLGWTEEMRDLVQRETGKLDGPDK
How it was run: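 Human Sirt1 (134–747) or Sirt3 (118–395) expressed in E. coli, purified by Strep-Tactin and size exclusion. Assay with ZMAL (10.5 µM final) in Tris buffer pH 8.0, 5% DMSO, at 37 °C. Started with NAD+ (500 µM final). Conversion set to 15–30%.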

**Q.** For `Cc1cc(C)nc(SCC(=O)Nc2ncc(Cc3cccc(OCc4cn(CCOCCOCCOCCOCCC(=O)Nc5ccc(C(=O)NCCCCCCC(=O)NO)cc5)nn4)c3)s2)n1`, which inhibition at 50 µM [1] is on record?
**A.** < 20%

**Q.** And the inhibition at 50 µM [2]?
**A.** < 20%

**Q.** And the inhibition at 50 µM [3]?
**A.** < 20%

**Q.** And the inhibition [4]?
**A.** Active

**Q.** For `Cc1cc(C)nc(SCC(=O)Nc2ncc(Cc3cccc(OCc4cn(CCOCCOCCOCCOCCC(=O)Nc5ccc(C(=O)NCc6ccc(C(=O)NO)cc6)cc5)nn4)c3)s2)n1`, which inhibition at 50 µM [1] is on record?
**A.** < 20%

**Q.** What about the inhibition at 50 µM [2] of the same compound?
**A.** < 20%

**Q.** And the inhibition at 50 µM [3]?
**A.** < 20%

**Q.** What about the inhibition [4] of the same compound?
**A.** Active

**Q.** And the inhibition at 50 µM [5]?
**A.** < 20%

**Q.** With `Cc1cc(C)nc(SCC(=O)Nc2ncc(Cc3cccc(OCc4cn(CCOCCOCCOCCOCCOCCOCCOCCOCCOCCOCCC(=O)Nc5ccc(C(=O)NCc6ccc(C(=O)NO)cc6)cc5)nn4)c3)s2)n1` as the compound, how does the inhibition at 50 µM [1] read?
**A.** < 20%

**Q.** And the inhibition at 50 µM [2]?
**A.** < 20%

**Q.** What about the inhibition at 50 µM [3] of the same compound?
**A.** < 20%

**Q.** And the inhibition [4]?
**A.** Active

**Q.** What about the inhibition at 50 µM [5] of the same compound?
**A.** < 20%

**Q.** With `O=C(CCCCCCC(=O)Nc1ccccc1)NO` as the compound, how does the inhibition [6] read?
**A.** 18%

**Q.** Which inhibition at 50 µM [1] does the source give for `Cc1cc(C)nc(SCC(=O)Nc2ncc(Cc3cccc(OCc4cn(Cc5ccccc5)nn4)c3)s2)n1` here?
**A.** < 20%

**Q.** Which IC50 [7] does the source give for `COCCn1cc(COc2cccc(Cc3cnc(NC(=O)CSc4nc(C)cc(C)n4)s3)c2)nn1` here?
**A.** > 100 µM
